pIC50, pKi: −log10 of the molar value.
Columns and labels:
Histamine H1 receptor = Histamine H1 receptor (Homo sapiens, UniProt P35367); test: In vitro binding affinity towards histamine H1 receptor expressed in CHO-K1 cells; format: cell-based
[1] = molecular target: T1, Polyunsaturated fatty acid 5-lipoxygenase (Homo sapiens, UniProt P09917); test: In vitro inhibitory activity against 5-lipoxygenase in a human whole blood assay; format: tissue-based
T1 sequence (P09917 whole entry): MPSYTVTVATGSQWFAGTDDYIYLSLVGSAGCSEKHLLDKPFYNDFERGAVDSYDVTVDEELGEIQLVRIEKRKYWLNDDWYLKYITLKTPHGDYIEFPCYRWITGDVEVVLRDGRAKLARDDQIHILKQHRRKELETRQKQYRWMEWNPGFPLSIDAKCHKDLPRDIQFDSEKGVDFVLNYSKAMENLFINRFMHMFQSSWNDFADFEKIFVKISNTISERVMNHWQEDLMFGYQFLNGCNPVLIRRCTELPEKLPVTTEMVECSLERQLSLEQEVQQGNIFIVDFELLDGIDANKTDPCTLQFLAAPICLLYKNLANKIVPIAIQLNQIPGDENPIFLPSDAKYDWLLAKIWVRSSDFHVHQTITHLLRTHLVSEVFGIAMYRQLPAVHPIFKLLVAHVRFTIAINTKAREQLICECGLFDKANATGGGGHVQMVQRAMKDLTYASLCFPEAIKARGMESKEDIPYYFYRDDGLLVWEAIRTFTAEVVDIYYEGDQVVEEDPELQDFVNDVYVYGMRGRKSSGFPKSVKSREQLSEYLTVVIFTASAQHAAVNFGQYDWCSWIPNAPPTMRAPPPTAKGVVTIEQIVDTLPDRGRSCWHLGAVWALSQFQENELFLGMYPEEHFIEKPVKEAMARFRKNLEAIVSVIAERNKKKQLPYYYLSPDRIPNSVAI

[2] = molecular target: T2, Polyunsaturated fatty acid 5-lipoxygenase (Rattus norvegicus, UniProt P12527); test: In vitro inhibitory activity against 5-lipoxygenase in an RBL-2H3 cell lysate; format: cell-based
T2 sequence (P12527 whole entry): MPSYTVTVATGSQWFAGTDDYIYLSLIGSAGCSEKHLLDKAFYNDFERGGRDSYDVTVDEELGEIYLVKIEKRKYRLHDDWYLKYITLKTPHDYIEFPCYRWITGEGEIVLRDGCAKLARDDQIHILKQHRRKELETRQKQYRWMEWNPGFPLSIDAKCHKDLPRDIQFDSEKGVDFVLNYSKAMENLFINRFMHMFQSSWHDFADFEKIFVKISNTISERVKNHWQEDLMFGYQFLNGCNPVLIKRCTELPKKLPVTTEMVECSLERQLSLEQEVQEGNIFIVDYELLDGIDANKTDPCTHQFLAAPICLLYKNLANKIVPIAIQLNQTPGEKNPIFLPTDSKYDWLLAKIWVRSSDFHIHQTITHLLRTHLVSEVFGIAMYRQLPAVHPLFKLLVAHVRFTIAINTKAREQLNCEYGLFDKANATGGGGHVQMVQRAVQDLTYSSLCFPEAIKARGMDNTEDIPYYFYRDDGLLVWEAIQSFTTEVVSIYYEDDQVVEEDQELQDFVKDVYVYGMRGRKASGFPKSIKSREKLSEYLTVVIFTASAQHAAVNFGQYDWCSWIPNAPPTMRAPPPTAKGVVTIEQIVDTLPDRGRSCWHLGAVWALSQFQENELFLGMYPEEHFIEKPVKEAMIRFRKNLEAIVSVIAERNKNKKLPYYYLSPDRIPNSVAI

[3] = Permeability in Caco-2 cells of compound; format: ADME, cell-based; conditions: human
In short: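 Permeability measured across Caco-2 cells and reported as apparent permeability (Papp) in cm/sec.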

Rattus norvegicus = species on record: Rattus norvegicus; test: Intrinsic clearance of compound against NADPH-fortified rat liver microsomes; format: ADME, Microsome
In short: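 Compound incubated with NADPH-fortified rat liver microsomes to measure metabolic stability. Intrinsic clearance is reported as µL/min/mg protein.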

Sequence of Histamine H1 receptor (P35367 whole entry): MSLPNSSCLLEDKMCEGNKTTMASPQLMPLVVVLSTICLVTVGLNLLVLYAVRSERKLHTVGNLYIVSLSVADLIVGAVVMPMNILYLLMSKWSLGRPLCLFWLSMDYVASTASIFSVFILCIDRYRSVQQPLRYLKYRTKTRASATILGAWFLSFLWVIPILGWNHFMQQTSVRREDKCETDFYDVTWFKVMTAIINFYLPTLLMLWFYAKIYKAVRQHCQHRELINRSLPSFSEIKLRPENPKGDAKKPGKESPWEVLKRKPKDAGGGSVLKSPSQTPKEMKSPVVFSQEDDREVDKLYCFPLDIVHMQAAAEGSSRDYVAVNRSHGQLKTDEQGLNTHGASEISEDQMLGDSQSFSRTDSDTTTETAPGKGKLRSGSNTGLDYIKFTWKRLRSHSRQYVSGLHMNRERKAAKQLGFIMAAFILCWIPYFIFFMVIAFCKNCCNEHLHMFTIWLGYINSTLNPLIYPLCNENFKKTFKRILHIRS

Row | pKi (Histamine H1 receptor) | pIC50 [1] | Structure (SMILES) | pIC50 [2] | Permeability [3] [×10⁻⁶ cm/s] | Clint (Rattus norvegicus)
1 | 7.30 |  | NC(=O)N(O)CCC#C[C@@H]1CC[C@@H](CN2CCN([C@H](c3ccccc3)c3ccc(Cl)cc3)CC2)O1 |  |  | 
2 | 6.72 | 5.46 | CC(C#Cc1ccc(CN2CCN([C@H](c3ccccc3)c3ccc(Cl)cc3)CC2)o1)N(O)C(N)=O (some centres undefined) |  |  | 
3 |  | 6.77 | NC(=O)N(O)CCC#Cc1ccc(CN2CCN(C(c3ccc(F)cc3)c3ccc(F)cc3)CC2)o1 | > 6.70 |  | 
4 | 6.74 | 6.29 | NC(=O)N(O)CCC#C[C@H]1CC[C@H](CN2CCN([C@H](c3ccccc3)c3ccc(Cl)cc3)CC2)O1 |  |  | 
5 | 6.18 | 6.85 | NC(=O)N(O)CCC#C[C@@H]1CC[C@@H](CN2CCN(C(c3ccc(F)cc3)c3ccc(F)cc3)CC2)O1 |  |  | 

Row | Structure (SMILES) | pKi (Histamine H1 receptor) | pIC50 [1] | pIC50 [2] | Permeability [3] [×10⁻⁶ cm/s] | Clint (Rattus norvegicus)
6 | NC(=O)N(O)CCC#Cc1ccc(CN2CCN([C@H](c3ccccc3)c3ccc(Cl)cc3)CC2)o1 |  | 6.38 | > 6.70 | 6 | 33 ul min-1 (mg of protein)-1
7 | NC(=O)N(O)CCC#C[C@@H]1CC[C@@H](COc2ccc(F)cc2)O1 |  | 6.93 |  |  | 
